Measurements as given in ChEMBL document CHEMBL4368912, “Discovery and Development of N-[4-(1-Cyclobutylpiperidin-4-yloxy)phenyl]-2-(morpholin-4-yl)acetamide Dihydrochloride (SUVN-G3031): A Novel, Potent, Selective, and Orally Active Histamine H3 Receptor Inverse Agonist with Robust Wake-Promoting Activity” (J Med Chem, 2019).
Calls of active or inactive are those of the source. The rule behind the calls is not given here.

Assays:
[1] = Toxicity in dog assessed as effect on body temperature at 10 to 25 mg/kg, po; format: organism-based, Canis lupus familiaris; settings: in vivo
Procedure, shortened: (§1)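 Male dogs received oral doses of 10, 18 and 25 mg/kg. Body weight, body temperature, blood pressure, heart rate and ECG were monitored.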

[2] = Mutagenicity in Salmonella typhimurium TA100 in presence of metabolic activation by Ames test; format: toxicity; settings: salmonella enterica subsp. enterica serovar typhimurium
Procedure, shortened: (§2)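 Reverse-mutation test in Salmonella typhimurium TA1537, TA1535, TA98 and TA100 and in E. coli WP2 uvrA, run with and without metabolic activation.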

[3] = Mutagenicity in Salmonella typhimurium TA100 in absence of metabolic activation by Ames test; format: toxicity; settings: salmonella enterica subsp. enterica serovar typhimurium; procedure, shortened: as §2
[4] = Mutagenicity in Salmonella typhimurium TA1537 in presence of metabolic activation by Ames test; format: toxicity; settings: salmonella enterica subsp. enterica serovar typhimurium
[5] = Metabolic stability in human liver microsomes in presence of NADPH after 30 mins by LC-MS/MS analysis; format: ADME, Microsome; settings: read-out: Stability
[6] = Toxicity in dog assessed as effect on blood pressure at 10 to 25 mg/kg, po; format: organism-based, Canis lupus familiaris; settings: in vivo; procedure, shortened: as §1
[7] = Mutagenicity in Escherichia coli WP2 in presence of metabolic activation by Ames test; format: toxicity; procedure, shortened: as §2
[8] = Apparent permeability across basolateral to apical side in human Caco2 cells at 10 uM; format: ADME, cell-based; settings: Caco-2
Procedure, shortened: (§3)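 Caco-2 monolayers; bidirectional permeability measured at 10 µM, with and without the P-gp inhibitor verapamil.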

Cytochrome P450 2D6 = Cytochrome P450 2D6 (Homo sapiens, UniProt P10635); test: Inhibition of CYP2D6 in human liver microsomes using dextromethorphan as substrate after 12 mins in presence of NADPH by LC-MS/MS analysis; format: ADME
Rattus norvegicus [9] = test: Effect on locomotor activity in Wistar rat up to 100 mg/kg, po by open field test; format: ADME, organism-based; settings: in vivo
[10] = Mutagenicity in Escherichia coli WP2 in absence of metabolic activation by Ames test; format: toxicity; procedure, shortened: as §2
[11] = Toxicity in dog assessed as effect on heart rate at 10 to 25 mg/kg, po; format: organism-based, Canis lupus familiaris; settings: in vivo; procedure, shortened: as §1
[12] = Toxicity in Wistar rat up to 100 mg/kg, po by Irwin's test; format: organism-based; settings: in vivo
Procedure, shortened: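 CNS safety was screened with a modified Irwin's test at oral doses up to 100 mg/kg.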

[13] = Fraction unbound in dog plasma at 1 uM by equilibrium dialysis; format: ADME, cell-free, Canis lupus familiaris
Procedure, shortened: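 Rapid equilibrium dialysis of fresh rat, dog or human plasma at a compound concentration of 1.0 µM. Unbound fraction reported as a percentage.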

[14] = Solubility in water; format: physicochemical
[15] = Dissociation constant, pKa2 of the compound by potentiometric titration assay; format: physicochemical
CHO-K1 = test: Induction of phospholipidosis in CHOK1 cells up to 300 uM incubated for 24 hrs by fluorescent-labeled phospholipid probe NBD-PE based fluorescence assay; format: cell-based, Cricetulus griseus; settings: chinese hamster, cho-k1, 24 h
Rattus norvegicus [16] = test: Effect on accumbal dopamine levels in Wistar rat at 100 mg/kg, po by microdialysis; format: ADME, organism-based; settings: in vivo
[17] = AUC (0 to 24 hrs) in Wistar rat at 3 mg/kg, po by LC-MS/MS analysis; format: ADME, organism-based; set-up: dose 3 mg/kg, time < 24 hr, route oral; settings: in vivo
Procedure, shortened: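 Fasted male Wistar rats; compound in water for injection, given i.v. (2 mL/kg) or p.o. (10 mL/kg). Plasma exposure measured as AUC0-24hr.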

Bone marrow cell = test: Clastogenic activity in micronucleus of mouse bone marrow cells; format: toxicity, cell-based
[18] = Metabolic stability in dog liver microsomes in presence of NADPH after 30 mins by LC-MS/MS analysis; format: ADME, Canis lupus familiaris, Microsome; settings: read-out: Stability
Rattus norvegicus [19] = test: Induction of wake promoting activity in orexin-B-saporin lesioned Wistar rat assessed as increase in wake time at 10 to 30 mg/kg, po dosed 15 mins before start of dark phase; format: functional, organism-based
Procedure, shortened: (§4)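 Rats carried epidural frontal-cortex EEG screws, nuchal EMG leads, and bilateral lateral hypothalamic orexin-B-saporin (490 ng/0.8 µl). After at least 3 weeks' recovery, they were dosed 15 min before lights-off in a crossover design with a 1-week washout. Wake, NREM and REM time was totalled over 3 h. DREM was scored as REM after ≥60 s wake. Dunnett's test was used.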

PBL = test: Clastogenic activity in human peripheral blood lymphocytes by chromosomal aberration test; format: toxicity, cell-based
[20] = Apparent permeability across apical to basolateral side in human Caco2 cells at 10 uM; format: ADME, cell-based; settings: Caco-2; procedure, shortened: as §3
[21] = Dissociation constant, pKa1 of the compound by potentiometric titration assay; format: physicochemical
[22] = Volume of distribution at steady state in Wistar rat at 3 mg/kg, po or 1 mg/kg, iv by LC-MS/MS analysis; format: ADME, organism-based; settings: Wistar, in vivo, read-out: Vdss
Procedure, shortened: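 Fasted male Wistar rats were dosed orally and intravenously, with water for injection as the vehicle for both routes, at dosing volumes of 10 mL/kg p.o. and 2 mL/kg i.v.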

[23] = Mutagenicity in Salmonella typhimurium TA1535 in presence of metabolic activation by Ames test; format: toxicity; settings: salmonella enterica subsp. enterica serovar typhimurium
[24] = Fraction unbound in rat brain at 1 uM by equilibrium dialysis; format: ADME, tissue-based
Cytochrome P450 2C19 = Cytochrome P450 2C19 (Homo sapiens, UniProt P33261); test: Inhibition of CYP2C19 (unknown origin); format: ADME
[25] = Lipophilicity, log D of the compound at pH 7.4; format: physicochemical; settings: buffer
[26] = Mutagenicity in Salmonella typhimurium TA1537 in absence of metabolic activation by Ames test; format: toxicity; settings: salmonella enterica subsp. enterica serovar typhimurium
[27] = Metabolic stability in rat hepatocytes after 30 mins by LC-MS/MS analysis; format: ADME, cell-based, Hepatocyte; settings: read-out: Stability
[28] = Clearance in Wistar rat at 1 mg/kg, iv by LC-MS/MS analysis; format: ADME, organism-based; settings: in vivo
Procedure, shortened: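 Fasted male Wistar rats dosed i.v. in water for injection at 2 mL/kg. Clearance and half-life derived from the i.v. plasma profile.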

[29] = Metabolic stability in monkey liver microsomes in presence of NADPH after 30 mins by LC-MS/MS analysis; format: ADME, Macaca mulatta, Microsome; settings: rhesus monkey, read-out: Stability
[30] = Ratio of drug uptake in Wistar rat brain to plasma at 3 mg/kg, po by LC-MS/MS analysis; format: ADME, organism-based; settings: brain and plasma, read-out: BPR
Procedure, shortened: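 Fasted male Wistar rats were dosed orally with water for injection as the vehicle. Total brain and plasma concentrations were measured at 1 h after dosing and expressed as a ratio.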

Cytochrome P450 2C9 = Cytochrome P450 2C9 (Homo sapiens, UniProt P11712); test: Inhibition of CYP2C9 (unknown origin); format: ADME
[31] = Metabolic stability in human hepatocytes after 30 mins by LC-MS/MS analysis; format: ADME, cell-based, Hepatocyte; settings: read-out: Stability
Rattus norvegicus [32] = test: Induction of wake promoting activity in orexin-B-saporin lesioned Wistar rat assessed as decrease in REM sleep time at 10 to 30 mg/kg, po dosed 15 mins before start of dark phase; format: functional, organism-based; procedure, shortened: as §4
Cytochrome P450 2E1 = Cytochrome P450 2E1 (Homo sapiens, UniProt P05181); test: Inhibition of CYP2E1 (unknown origin); format: ADME
Chain of Cytochrome P450 2E1 (P05181 whole entry): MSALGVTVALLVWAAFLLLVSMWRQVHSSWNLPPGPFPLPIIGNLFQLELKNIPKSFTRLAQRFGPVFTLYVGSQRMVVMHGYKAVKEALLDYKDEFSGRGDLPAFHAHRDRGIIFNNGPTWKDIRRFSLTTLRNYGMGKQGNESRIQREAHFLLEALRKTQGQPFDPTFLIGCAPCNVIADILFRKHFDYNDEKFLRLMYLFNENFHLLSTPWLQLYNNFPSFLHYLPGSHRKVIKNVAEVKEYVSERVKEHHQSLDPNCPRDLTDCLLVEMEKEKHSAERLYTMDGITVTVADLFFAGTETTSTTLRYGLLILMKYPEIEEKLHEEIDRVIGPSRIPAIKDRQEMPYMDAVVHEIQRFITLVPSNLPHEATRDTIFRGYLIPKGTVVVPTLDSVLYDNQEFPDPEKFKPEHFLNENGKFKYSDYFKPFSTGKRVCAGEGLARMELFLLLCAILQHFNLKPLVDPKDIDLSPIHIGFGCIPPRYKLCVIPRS

Chain of Cytochrome P450 2C19 (P33261 whole entry): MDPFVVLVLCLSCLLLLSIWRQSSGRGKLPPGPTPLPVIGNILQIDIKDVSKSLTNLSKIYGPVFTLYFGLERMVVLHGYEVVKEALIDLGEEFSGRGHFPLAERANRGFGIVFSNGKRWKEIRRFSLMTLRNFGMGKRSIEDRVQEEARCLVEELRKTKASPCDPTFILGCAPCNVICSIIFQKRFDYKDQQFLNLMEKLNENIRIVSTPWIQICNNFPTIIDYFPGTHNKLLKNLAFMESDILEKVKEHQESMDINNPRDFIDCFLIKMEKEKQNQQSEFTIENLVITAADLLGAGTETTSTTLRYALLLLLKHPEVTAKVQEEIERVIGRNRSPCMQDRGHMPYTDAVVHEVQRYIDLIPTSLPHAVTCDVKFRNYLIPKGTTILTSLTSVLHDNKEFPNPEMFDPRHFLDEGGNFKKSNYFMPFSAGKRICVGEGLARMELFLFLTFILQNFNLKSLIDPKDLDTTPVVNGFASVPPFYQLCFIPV
Chain of Cytochrome P450 2C9 (P11712 whole entry): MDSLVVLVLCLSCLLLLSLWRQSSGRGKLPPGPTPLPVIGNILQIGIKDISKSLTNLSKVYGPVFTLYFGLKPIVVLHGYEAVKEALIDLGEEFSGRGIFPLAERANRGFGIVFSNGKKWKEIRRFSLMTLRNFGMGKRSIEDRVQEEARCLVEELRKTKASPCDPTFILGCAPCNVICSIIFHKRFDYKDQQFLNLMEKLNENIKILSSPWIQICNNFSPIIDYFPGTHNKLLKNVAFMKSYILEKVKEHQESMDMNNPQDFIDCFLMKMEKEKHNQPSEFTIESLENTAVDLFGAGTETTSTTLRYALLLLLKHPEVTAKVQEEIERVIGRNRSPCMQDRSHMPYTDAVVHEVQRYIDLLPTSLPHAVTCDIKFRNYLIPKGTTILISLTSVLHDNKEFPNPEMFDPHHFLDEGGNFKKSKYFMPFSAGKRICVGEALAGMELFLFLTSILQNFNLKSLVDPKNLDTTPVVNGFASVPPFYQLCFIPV
Chain of Cytochrome P450 2D6 (P10635 whole entry): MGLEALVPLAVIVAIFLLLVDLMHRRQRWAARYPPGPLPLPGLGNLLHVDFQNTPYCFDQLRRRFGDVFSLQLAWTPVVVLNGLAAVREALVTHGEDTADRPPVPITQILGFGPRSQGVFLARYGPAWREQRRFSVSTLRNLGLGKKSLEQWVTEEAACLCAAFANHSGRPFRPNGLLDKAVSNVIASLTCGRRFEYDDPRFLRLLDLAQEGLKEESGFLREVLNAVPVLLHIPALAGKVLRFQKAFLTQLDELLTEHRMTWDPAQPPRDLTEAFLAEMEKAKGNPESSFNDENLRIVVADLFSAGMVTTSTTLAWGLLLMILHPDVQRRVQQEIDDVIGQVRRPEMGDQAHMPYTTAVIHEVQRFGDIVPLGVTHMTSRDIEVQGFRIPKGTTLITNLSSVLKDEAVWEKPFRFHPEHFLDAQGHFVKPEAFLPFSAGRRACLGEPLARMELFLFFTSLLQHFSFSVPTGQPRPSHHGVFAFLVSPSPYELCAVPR

Compound: Cl.Cl.O=C(CN1CCOCC1)Nc1ccc(OC2CCN(C3CCC3)CC2)cc1
- Activity [1]: Non-Toxic
- Activity [2]: Non-Toxic
- Activity [3]: Non-Toxic
- Activity [4]: Non-Toxic
- remaining at 0.5 h [5]: < 5%
- Activity [6]: Non-Toxic
- Activity [7]: Non-Toxic
- Papp B→A at 10 µM [8]: 30.8 ×10⁻⁶ cm/s
- IC50 (Cytochrome P450 2D6): > 45 µM
- Activity (Rattus norvegicus [9]): Non-Toxic
- Activity [10]: Non-Toxic
- Activity [11]: Non-Toxic
- Activity [12]: Non-Toxic
- fraction unbound at 1 µM [13]: 0.52
- solubility [14]: 730 mg/mL
- pKa [15]: 4.9
- Activity (CHO-K1): Non-Toxic
- Activity (Rattus norvegicus [16]): Non-Toxic
- AUC(0-t) at 24 h [17]: 626 ng·h/mL
- Activity (Bone marrow cell): Non-Toxic
- remaining at 0.5 h [18]: 13%
- Activity (Rattus norvegicus [19]): Active
- Activity (PBL): Non-Toxic
- Papp A→B at 10 µM [20]: 30.8 ×10⁻⁶ cm/s
- pKa [21]: 8.5
- Vd [22]: 5 L/kg
- Activity [23]: Non-Toxic
- fraction unbound at 1 µM [24]: 0.57
- IC50 (Cytochrome P450 2C19): > 45 µM
- logD [25]: 0.4
- Activity [26]: Non-Toxic
- remaining at 0.5 h [27]: 37%
- clearance [28]: 63 mL/min/kg
- remaining at 0.5 h [29]: 35%
- Kp [30]: 0.93
- IC50 (Cytochrome P450 2C9): > 45 µM
- remaining at 0.5 h [31]: < 5%
- Activity (Rattus norvegicus [32]): Active
- IC50 (Cytochrome P450 2E1): > 10 µM
